miR122 inh: miR-122 inhibition in Huh7 cells; 340,000 tested, 0.3% active; activation (reporter increase), % at 12.5 µM; Huh7 miR-122 Renilla luciferase sensor, 48 h; neutral wells = 0, positive control = 100; AID 602342;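 active = mean replicate activation score at least 90 and every replicate individually at or above 90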;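 note: higher luciferase means less miR-122 activity so hits act as miR-122 inhibitors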
F508del corr: correctors of CFTR F508del function in bronchial epithelial cells. CFBE cells, YFP halide quenching; stimulated with forskolin plus potentiator P3; % fluorescence drop versus neutral controls. activity (quench increase), % at 7.58 µM. 350,000 tested, 0.36% active;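 active = mean added fluorescence quench of at least 8% versus neutral control, with both replicates also reaching 8%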;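 note: cells transiently co-express mutant CFTR-F508del with the halide-sensitive YFP; corrector assay measuring rescue of mutant channel to the surface after 24 h compound exposure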
E-sel inducer: E-selectin induction on HUVECs. P16581. HUVEC E-selectin immunofluorescence imaging; normalized: neutral wells 0, TNF-alpha wells 100. activation, % at 7.58 µM. 260,000 tested, 0.37% active. AID 686992;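 active = mean E-selectin-positive cell signal at least 10% of the positive control, reached in at least 60% of replicates, without over 20% cell loss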
Target sequence (P16581 whole entry, looked up): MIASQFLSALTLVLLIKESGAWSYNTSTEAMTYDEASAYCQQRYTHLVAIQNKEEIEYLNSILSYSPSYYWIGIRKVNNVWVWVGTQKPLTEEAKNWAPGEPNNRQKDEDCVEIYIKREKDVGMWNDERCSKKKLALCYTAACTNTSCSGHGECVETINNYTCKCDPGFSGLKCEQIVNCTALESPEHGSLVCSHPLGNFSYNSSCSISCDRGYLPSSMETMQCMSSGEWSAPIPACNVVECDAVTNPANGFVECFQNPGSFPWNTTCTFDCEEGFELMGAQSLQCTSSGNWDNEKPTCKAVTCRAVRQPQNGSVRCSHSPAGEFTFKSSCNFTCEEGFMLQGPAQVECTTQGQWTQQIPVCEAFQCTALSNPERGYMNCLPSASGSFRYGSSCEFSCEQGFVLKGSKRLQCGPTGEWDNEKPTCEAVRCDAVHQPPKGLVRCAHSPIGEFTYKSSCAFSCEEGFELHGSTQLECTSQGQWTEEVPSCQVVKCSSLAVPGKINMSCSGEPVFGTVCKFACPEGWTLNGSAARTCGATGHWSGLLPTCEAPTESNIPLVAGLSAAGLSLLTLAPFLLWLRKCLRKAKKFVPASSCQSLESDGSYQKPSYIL
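System: HUVEC / Compound: single concentration / Signal: immunofluorescence imaging / Read-out: percent E-selectin-positive cells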
DENV2 CPE rescue: DENV2-induced cell death inhibition; DENV2-infected cells, cytopathic effect rescue, plate reader; CPE inhibition, % at 9.99 µM; 350,000 tested, 1.7% active; in the data active = CPE inhibition above about 20%, passing the limit was not always enough; tested in BHK-21 cells;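 note: 0% = median of neutral control wells and 100% = median of positive control wells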
INS-1E GSIS act: primary screen for activators of insulin secretion dependent on glucose, INS-1E cells, GLuc reporter luminescence | INS-1E GLuc reporter insulin secretion, 2-3 h | activation, % at 16.6 µM | 370,000 tested, 0.61% active;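 active = lowest replicate activation of at least 40%, so every replicate reaches that level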;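 note: 0% = median of neutral control wells and 100% = median of IBMX positive control wells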
ERAP1 HTS inh: inhibitors of human ERAP1 aminopeptidase; Q9NZ08; recombinant ERAP1, Leu-AMC fluorescence, 60 min; inhibition, % at 10.7 µM; 340,000 tested, 0.15% active;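 active = mean replicate inhibition of at least 30%, or all replicates individually reaching that 30% level; inactive = mean below 30% and not every replicate reaching it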;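 note: 0% = neutral control wells and 100% = L-leucinethiol positive control wells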
Starred values were filed as active, the others as inactive; ? = inconclusive; nt = no result given; ! = not confirmed by another sample; [ ] = remark or other dose. An excerpt weighted towards active compounds, which were near 2.6% of everything screened.

SMILES | miR122 inh | F508del corr | E-sel inducer | DENV2 CPE rescue | INS-1E GSIS act | ERAP1 HTS inh
CCOC(=O)c1cc(S(=O)(=O)NCc2ccco2)cn1C | 9 | 0 | nt | 4 | 14 | -3
C[C@@H]1CN([C@H](C)CO)C(=O)c2cccc(NC(=O)c3nc4ccccc4s3)c2O[C@H]1CN(C)C(=O)NC1CCCCC1 | 0[16.7 µM] | 1 | -2 | 45* | -23 | 4
COc1ccc(NC(=O)N(C)C[C@H]2Oc3ccc(NC(=O)c4ccncc4)cc3CC(=O)N([C@@H](C)CO)C[C@H]2C)cc1 | 0[16.7 µM] | 4 | 17 | -2 | 2 | 6
CCCC(=O)Nc1ccc2c(c1)C(=O)N(C)C[C@@H](OC)[C@H](C)CN(C(=O)Cc1cccnc1)[C@H](C)CO2 | nt | 0 | 0 | -4 | 17 | 2
Cc1ccc(S(=O)(=O)N2CCCCC2CCNC(=O)C(=O)NCc2ccccc2)cc1 (stereo not drawn) | nt | 9.8* | nt | 0 | -34 | -1
Cc1ccc(S(=O)(=O)Nc2cc(-c3ccccc3)nn2C)cc1Cl | 6 | 0 | 53* | 4 | 12 | nt
C=CCn1nnnc1SCC(=O)Nc1cccc(C(F)(F)F)c1 | -9 | 1 | 0 | 2 | -7 | 103*
C[C@@H]1CN([C@@H](C)CO)C(=O)c2cc(C#CC3CCCCC3)cnc2O[C@@H]1CN(C)S(=O)(=O)c1ccc(F)cc1 | -4 | 3 | 0 | 4 | -15 | -1
FC(F)Sc1ccc(NC(=S)NCC2CCCCC2)cc1 | nt | 1 | nt | nt | -24 | -2
CC(=O)N[C@@H]1C[C@@H]2O[C@H](CO)CC[C@@H]2O[C@@H]1CCc1ccc(C#CC2(O)CCCC2)cc1 | nt | -1 | nt | 21* | nt | nt
O=C(CC1CC1)N1CC(=O)N2[C@H](CO)[C@H](c3ccc(C#Cc4cccc(F)c4)cc3)[C@H]2C1 | nt | 3 | 0 | 4 | -21 | -3
Cc1cc(NN=Cc2ccccn2)nc2ccccc12 | nt | 6 | 0 | 16 | 20 | -3
COCCN(C(=O)CSc1ncccn1)c1c(N)n(Cc2ccccc2)c(=O)[nH]c1=O | nt | 1 | nt | -8 | 17 | 1
COc1cccc(-c2ccc(C3[C@@H]4CN(Cc5cccc(F)c5)C[C@H]3N4)cc2)c1 (stereo partly drawn) | nt | 2 | 0 | 6 | 755*! | 0
Cc1ccccc1S(=O)(=O)N1CC[C@@H]2[C@H](CO)Nc3ccc(-c4cccc(C#N)c4)cc3[C@@H]21 | -4[16.7 µM] | 0 | -1 | 96* | 16 | nt
C[C@@H]1CN([C@@H](C)CO)C(=O)c2cc(NC(=O)Cc3ccccc3)ccc2O[C@H]1CN(C)S(=O)(=O)c1ccc(Cl)cc1 | -6[16.7 µM] | 2 | -20 | -1 | -8 | 1
C[C@@H]1CN([C@@H](C)CO)C(=O)c2cccc(NS(=O)(=O)c3ccccc3)c2O[C@@H]1CN(C)S(=O)(=O)c1cn(C)cn1 | -6[16.7 µM] | -1 | 0 | 8 | 19 | -4
CC1=C(C(=O)N(C)C)CC(CC(=O)NCC2CCCCC2)C(=O)N1CCCN1CCCC1=O (stereo not drawn) | -5 | -1 | nt | -4 | 17 | -2
COCC(=O)N(C)C[C@@H]1Oc2cc(C#C[C@H](C)O)ccc2S(=O)(=O)N([C@@H](C)CO)C[C@H]1C | 37[16.7 µM] | -1 | 0 | -3 | 19 | -1
C[C@H]1[C@@H](c2ccccc2)Oc2c(Cl)cccc2S(=O)(=O)N1C | nt | 1 | nt | 14 | 122* | -3
Nc1nc(O)c(N=Nc2ccc(S(N)(=O)=O)cc2)c(=O)[nH]1 | nt | -1 | 1 | 1 | 1 | 3
CNc1nc(Sc2ccccc2)cc(C(F)(F)F)n1 | -2 | nt | nt | nt | 51* | 2
C[C@H](CO)N1C[C@H](C)[C@@H](CN(C)CC2CCCCC2)Oc2c(NS(=O)(=O)c3cn(C)cn3)cccc2C1=O | -18[16.7 µM] | 1 | -3 | -3 | 12 | 7
C[C@@H]1CN([C@H](C)CO)C(=O)c2cc(NC(=O)Nc3cccc4ccccc34)ccc2O[C@@H](C)CCCCO[C@@H]1CN(C)Cc1ccc(C(F)(F)F)cc1 | -3[16.7 µM] | -1 | 0 | 72* | -2 | nt
OC(c1ccc(Cl)c(F)c1)c1ncc(-c2ccccc2F)[nH]1 (stereo not drawn) | ? | 2 | 1 | -4 | -11 | -2
SMILES | miR122 inh | F508del corr | E-sel inducer | DENV2 CPE rescue | INS-1E GSIS act | ERAP1 HTS inh
COCC(=O)N1[C@H](CO)[C@H]2c3ccccc3N(C(=O)c3cccc(OC)c3)C[C@H]21 | 25[16.7 µM] | -2 | -1 | 55* | 3 | 1
CCN1C(=O)c2cccc3cccc1c23 | -5 | -2 | nt | 4 | 9 | 44*
C[C@@H]1CCCCO[C@H](CN(C)S(=O)(=O)c2ccc(F)cc2)[C@H](C)CN([C@H](C)CO)C(=O)c2cc(NC(=O)NC3CCCCC3)ccc2O1 | -13[16.7 µM] | -5 | 0 | -12 | -31 | 2
O=C(NCCC1=CCCCC1)C(=O)NCC(c1ccco1)N1CCN(c2ccccc2)CC1 (stereo not drawn) | nt | nt | nt | nt | 126* | nt
COc1ccccc1CNC(=O)C[C@H]1CC[C@H]2[C@@H](COC[C@H](O)CN2C(=O)Nc2ccc(F)cc2)O1 | -2[16.7 µM] | 0 | 0 | 1 | -3 | -1
CCOc1ccc(S(=O)(=O)Nc2ccc(Cl)cn2)c(C)c1C | 65 | nt | nt | nt | nt | nt
O=C(C[C@@H]1CC[C@@H]2[C@H](COC[C@@H](O)CN2C(=O)Nc2ccc(Cl)c(Cl)c2)O1)NCc1ccc(Cl)c(Cl)c1 | -16[16.7 µM] | -1 | 0 | -20 | -6 | -1
Cc1ccc(S(=O)(=O)N(C)C[C@H]2Oc3ccc(NS(=O)(=O)c4ccc(Cl)cc4)cc3CC(=O)N([C@@H](C)CO)C[C@H]2C)cc1 | -8[16.7 µM] | -1 | 0 | 27* | -4 | -2
COc1ccc(S(=O)(=O)NCCSC(C)(C)C)c(Cl)c1Cl | 253* | nt | nt | nt | -18 | nt
C=CCNC(=O)[C@@H]1[C@H]2C(=O)O[C@H](c3ccccc3)[C@H](c3ccccc3)N2[C@H](c2ccc(O)cc2)[C@@]12C(=O)Nc1ccc(C#CCC(C(=O)OC)C(=O)OC)cc12 | nt | -1 | nt | 32* | nt | 3
CC(Oc1ccc(S(=O)(=O)N2CCCC2)cc1[N+](=O)[O-])C(=O)N(C)c1ccccc1 (stereo not drawn) | -13 | 8 | nt | 0 | 0 | 0
